Reference: PMC2212161 (The Journal of Experimental Medicine, 1998)
Like-named read-outs stand apart in the source and are kept apart here.

What was measured:
[1] = tested on: F19/caspase-6; format: cell-based, human; conditions: inhibitor 10–100 μM preincubated before Fas receptor cross-linking; Fig. 2 C
[2] = tested on: F22/caspase-7; format: cell-based, human
[3] = tested on: F20/caspase-3-p20; format: cell-based, human
[4] = tested on: F17/caspase-3-p17; format: cell-based, human
[5] = tested on: F19/caspase-6; assay: Cell-free caspase activation in Jurkat extracts triggered by caspase-8: F19; format: biochemical, human
[6] = tested on: F22/caspase-7; assay: Cell-free caspase activation in Jurkat extracts triggered by caspase-8: F22; format: biochemical, human
[7] = tested on: F17/caspase-3-p17; assay: Cell-free caspase activation in Jurkat extracts triggered by caspase-8: F17; format: biochemical, human
[8] = tested on: active caspases in Jurkat cytoplasmic extracts; format: biochemical, human; conditions: inhibitor 10 μM; Fig. 2 A
[9] = tested on: caspase activity in Fas-stimulated Jurkat cells; assay: Flow cytometric analysis of intracellular caspase activity with PhiPhiLux-G2D2; format: cell-based, human; conditions: inhibitor 100 μM alone without Fas stimulation; data not shown
[10] = tested on: NuMA; assay: Immunoblotting for NuMA cleavage in Fas-stimulated Jurkat cells; format: cell-based, human; conditions: Fig. 5 B
Method in brief: (§1)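 Jurkat cells were preincubated with inhibitor, then Fas-stimulated. Whole-cell extracts were made by boiling pellets 3 min in SDS sample buffer (50 mM Tris-HCl pH 6.8, 15% sucrose, 3% SDS). Gels were 5% SDS-PAGE for NuMA (rabbit polyclonal r240-C) and 10% for PARP (mAb C-2-10) and PAK2 (rabbit anti-ste20-subdomain VI). Proteins were blotted to nitrocellulose and cleavage fragments immunodetected.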

[11] = tested on: PARP; assay: Immunoblotting for PARP cleavage in Fas-stimulated Jurkat cells; format: cell-based, human; conditions: Fig. 5 C
Method in brief: as §1

[12] = tested on: PAK2; assay: Immunoblotting for PAK2 cleavage in Fas-stimulated Jurkat cells; format: cell-based, human; conditions: Fig. 5 D
Method in brief: as §1

[13] = tested on: Fas-stimulated Jurkat cells; assay: Nuclear morphological changes; format: cell-based, human; conditions: inhibitor 100 μM preincubated 1 h 37°C; anti-Fas mAb 4 h; DAPI; Fig. 6
Method in brief: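 Jurkat cells were preincubated 1 h at 37°C with inhibitor (1, 10 or 100 μM) or 1% DMSO, then stimulated with anti-Fas mAb for 4 h; unstimulated cells were kept 4 h as control. Cells were fixed with 1% glutaraldehyde, stained with 2 μg/ml DAPI, and scored microscopically for chromatin condensation, nuclear shrinkage and fragmentation.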

[14] = tested on: Fas-stimulated Jurkat cells; assay: Flow cytometric analysis of DNA fragmentation; format: cell-based, human; conditions: anti-Fas mAb 4 h, Fig. 7 B
Method in brief: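 Jurkat cells were pretreated with inhibitor, then given anti-Fas mAb for 4 h. Cells (10⁶) were fixed in 70% ethanol for 2 h on ice, washed in PBS, and treated with 10 μg/ml RNase A for 30 min at 37°C. They were stained with 50 μg/ml propidium iodide for 30 min on ice in the dark, and PI (log scale) was recorded against forward scatter by flow cytometry.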

[15] = tested on: Fas-stimulated Jurkat cells; assay: Apoptotic body formation; format: cell-based, human; conditions: for Appearance of the cell population with the lowest FSC: flow cytometry; for Apoptotic body formation: phase contrast microscopy, Fig. 8
Method in brief: (§2)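 Jurkat cells were preincubated 1 h at 37°C with inhibitor or 1% DMSO, then stimulated with anti-Fas mAb for 4 h. Cell size was read as forward scatter in flow cytometry, from PhiPhiLux-loaded or PI-stained cells. Reference was the lower FSC border of normally growing cells. Cell shape and apoptotic bodies were viewed by phase contrast microscopy.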

[16] = tested on: Fas-stimulated Jurkat cells; assay: Shrinkage of cytoplasm / cell size; format: cell-based, human; conditions: for Shrinkage of cytoplasm / decrease in cell size (FSC): Figs. 3 B and 7 B; for Fas-induced shrinkage of cells: phase contrast microscopy, Fig. 8
Method in brief: as §2

[17] = tested on: Fas-stimulated Jurkat cells; assay: Mitochondrial PT; format: cell-based, human; conditions: Fas stimulation 4 h, Fig. 9 B
Method in brief: (§3)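 Jurkat cells (5 × 10⁵) were pretreated 1 h with inhibitor, then stimulated with anti-Fas for 4 h. Cells were mesh-filtered and analysed at once by flow cytometry.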

[18] = tested on: Fas-stimulated Jurkat cells; assay: PS externalization; format: cell-based, human; conditions: Fas stimulation 4 h, Fig. 9 B; for PS externalization (increase in annexin V binding): inhibitor 100 μM pretreated 1 h
Method in brief: as §3

[19] = tested on: Caspase-8; assay: Sensitivity of caspase-8 to DMQD-CHO; format: biochemical; conditions: data not shown
[20] = tested on: F19/caspase-6; conditions: cited from earlier work
[21] = tested on: F20/caspase-3-p20; conditions: cited from earlier work
[22] = tested on: NuMA; conditions: Fas-stimulated Jurkat cells; cited from earlier work
[23] = tested on: active caspases in Fas-stimulated Jurkat cells; format: cell-based, human; conditions: inhibitor 100 μM, preincubated 1 h; anti-Fas mAb 4 h; Fig. 1 A
[24] = tested on: pro–caspase-7; assay: Processing of pro–caspase-7 in Fas-stimulated Jurkat cells; format: cell-based, human; conditions: inhibitor 100 μM; same blot reprobed with anti–caspase-7 Ab; Fig. 1 B
Method in brief: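 The affinity-labeling blot from Jurkat cells (inhibitor preincubation 1 h, anti-Fas CH-11 100 ng/ml, 4 h, serum-free RPMI-1640) was reprobed with anti-caspase-7 antibody to follow pro-caspase-7 processing.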

[25] = tested on: F20/caspase-3-p20; assay: Cell-free caspase activation in Jurkat extracts triggered by caspase-8: F20; format: biochemical, human; conditions: inhibitor 10 nM added before caspase-8; data not shown
[26] = tested on: KB epidermal carcinoma cells; conditions: inhibitor 50 μM; cited from earlier work
[27] = inhibitor 10–100 μM preincubated before Fas receptor cross-linking, Fig. 2 C
[28] = inhibitor 100 μM, flow cytometry
[29] = inhibitor 100 μM pretreated 1 h
[30] = inhibitor 10 μM, preincubated 1 h, anti-Fas mAb 4 h, Fig. 1 A
[31] = inhibitor 10 nM added before caspase-8, data not shown

## Ac-DMQD-aldehyde [DMQD-CHO]
[1]
  Appearance of F19/caspase-6: blocked
[2]; inhibitor 100 μM preincubated 1 h, Fig. 2 D
  Activation of caspase-7 (time course): uninterrupted
[2]; inhibitor up to 100 μM, Fig. 2 C
  Labeling of F22: persisted
[3]; [27]
  Labeling of F20/caspase-3-p20: suppressed
[4]; [27]
  Labeling of F17/caspase-3-p17: suppressed
[5]; preincubation before addition of caspase-8, Fig. 2 A
  Concentration preventing appearance of F19/caspase-6: 1 to 2 µM
[6]; inhibitor up to 5 μM, Fig. 2 A
  Labeling of F22/caspase-7: unhindered
[7]; inhibitor 1–2 μM, Jurkat extract preincubated, caspase-8, 4 h 37°C, Fig. 2 A
  Labeling of F17/caspase-3-p17: suppressed
[8]
  Caspase labeling (all): loss of all labeling
[9]
  Increase in PhiPhiLux-G2D2 fluorescence or cell shrinkage: did not induce
[10]; inhibitor 100 μM
  Generation of the 160-kD NuMA fragment: blocked
  Generation of the 180-kD NuMA fragment: blocked
[11]; inhibitor 100 μM
  PARP cleavage: only weakly inhibited
[12]; inhibitor 100 μM
  Cleavage of PAK2: suppressed
[13]
  Nuclear morphological changes: completely blocked
[14]; inhibitor 100 μM
  DNA fragmentation: completely inhibited
[15]; inhibitor 100 μM, Figs. 3 B and 7 B
  Appearance of the cell population with the lowest FSC: suppressed
[15]; inhibitor 100 μM
  Apoptotic body formation: formed no apoptotic bodies
[16]; [28]
  Shrinkage of cytoplasm / decrease in cell size (FSC): proceeded to a significant degree
[16]; inhibitor 100 μM
  Fas-induced shrinkage of cells: Neither 100 μM DMQD-CHO (Fig. 8 h) nor 10 μM VEID-CHO (Fig. 8 d) affected
[17]; [29]
  Mitochondrial PT: not affected
[18]
  PS externalization (increase in annexin V binding): suppressed
[19]
  Sensitivity of caspase-8: relatively insensitive
[20]; higher for caspase-6
  Concentration required to block activity of caspase-6 relative to caspase-7: ~10 fold
[20]; inhibitor even at 100 μM
  Activity of F19/caspase-6: insensitive
[21]
  Concentrations previously shown to block the activity of F20/caspase-3-p20: 1 to 2 µM

## DEVD-CHO
[22]
  NuMA cleavage: blocked

## acetyl-Val-Ileu-Asp-aldehyde [VEID-CHO]
[2]; [30]
  Labeling of F22/caspase-7: unaffected
[3]; [30]
  Labeling of F20/caspase-3-p20: unaffected
[4]; [30]
  Labeling of F17/caspase-3-p17: Suppression
[23]
  Caspase labeling (all): loss of all caspase labeling
[24]
  Processing of pro–caspase-7: blocked
[5]; [31]
  Activity of caspase-6 in cell-free activation: selectively blocked
[6]; [31]
  Activation of caspase-7 in cell-free activation: minimal effects
[25]
  Activation of caspase-3-p20 in cell-free activation: minimal effects
[7]; [31]
  Activation of caspase-3-p17 in cell-free activation: minimal effects
[10]; inhibitor 1 μM
  Proteolysis yielding the 180-kD NuMA fragments: not affected
[10]; inhibitor 10 μM
  180-kD NuMA fragment: moderate decrease
[10]; inhibitor 1–10 μM
  Production of the 160-kD NuMA fragment: suppressed
[11]; inhibitor 1 μM
  PARP cleavage: did not affect
[11]; inhibitor 10 μM
  PARP cleavage: Partial blockade
[11]; inhibitor 100 μM
  PARP cleavage: markedly suppressed
[12]; inhibitor up to 10 μM
  Cleavage of PAK2: failed to affect
[14]; inhibitor 100 μM
  DNA fragmentation: suppresses both
[14]; inhibitor up to 10 μM
  DNA fragmentation: did not prevent
[15]; inhibitor 10 μM, Fig. 7 B
  Appearance of the cell population with the lowest FSC: had no effect
[15]; inhibitor up to 10 μM
  Apoptotic body formation: did not prevent
[16]; inhibitor 10 μM, flow cytometry, Fig. 7 B
  Cell size (FSC): had no effect
[16]; inhibitor 10 μM
  Fas-induced shrinkage of cells: Neither 100 μM DMQD-CHO (Fig. 8 h) nor 10 μM VEID-CHO (Fig. 8 d) affected
[16]; [28]
  Shrinkage of cytoplasm / decrease in cell size (FSC): markedly suppressed
[16]; inhibitor 100 μM
  Fas-induced shrinkage of cells: completely blocked
[17]; inhibitor 10 μM pretreated 1 h
  Mitochondrial PT: Neither PT nor PS externalization were affected
[17]; [29]
  Mitochondrial PT: markedly inhibited
[18]; inhibitor 10 μM pretreated 1 h
  PS externalization: Neither PT nor PS externalization were affected
[18]
  PS externalization (increase in annexin V binding): markedly inhibited

## benzyloxycarbonyl-Asp-Glu-Val-Asp(OMe)-fluoromethylketone [zDEVD-FK]
[26]
  Fas-induced chromatin condensation and apoptotic body formation: abolished

## benzyloxycarbonyl-Val-Ala-Asp(OMe)-fluoromethylketone [zVAD-fmk]
[22]
  NuMA cleavage: blocked
